# Most compounds without a hit are left out; they make up all but 1.2% or so of the library.
# EBNA-1 inh – blocks EBNA-1 binding to DNA. EBNA-1 DNA binding, fluorescence polarization. inhibition, % at 14.8 µM. 0.34% of 300,000 active; in the data active = inhibition above about 28%
# core dimer inh – blocks dimerization of HCV core protein; TR-FRET GST/Flag-core106 dimerization, 1536-well; inhibition, % at 5 µM; 0.33% of 300,000 active;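 active = inhibition above the mean of all tested compounds plus 3 SD, set per screening campaign, cut at about 45% in these data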
#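 Assay system: Tagged HCV core106 pair (GST and Flag) | Buffer or medium: KF-containing HEPES buffer, pH 7.45, DTT, CHAPS, BSA | Also added: Eu donor and XL665 acceptor anti-tag antibodies | Dosing: One concentration, 5 µM, in 0.5% DMSO | Timing: 4 h at 22.5 °C | Technique: TR-FRET 671 and 617 nm emission | Repeats: Singlicate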
# HCV NS3 hel inh – inhibitors of Hepatitis C virus NS3 helicase | NS3 helicase DNA unwinding, Cy5 molecular beacon fluorescence | inhibition, % at 10.9 µM | 0.56% of 290,000 active;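 active = inhibition above the mean of all tested compounds plus 3 SD, set per campaign, cut at about 35% in these data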
#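 test system = hepatitis C virus NS3 helicase domain fragment enzyme | reagent = annealed dual-labelled DNA beacon duplex, ATP-started | times = 1 h at 25 °C | detection = Cy5 fluorescence, 0 and 60 min reads | read-out basis = percent inhibition from t60/t0 fluorescence ratio | control set = DMSO and thioflavine S | replication = one well per compound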
# ZTA DNA inh – counter-screen for EBNA-1 inhibitors: inhibitors of Epstein-Barr virus ZTA; P03206; ZTA-DNA binding, fluorescence polarization; inhibition, % at 11 µM; 0.15% of 320,000 active; in the data active = inhibition above about 33%
# Target sequence (P03206 whole entry, looked up): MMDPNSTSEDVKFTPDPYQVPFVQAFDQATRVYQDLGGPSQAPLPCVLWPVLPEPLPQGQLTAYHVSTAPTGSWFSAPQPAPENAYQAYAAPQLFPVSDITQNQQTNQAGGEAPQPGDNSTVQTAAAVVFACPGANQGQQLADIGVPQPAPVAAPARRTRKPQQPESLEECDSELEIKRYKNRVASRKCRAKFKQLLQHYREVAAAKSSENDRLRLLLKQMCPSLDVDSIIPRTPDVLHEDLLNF
# EBNA-1 inh conf – EBNA-1 (EBV) inhibition, confirmation | shares compounds with EBNA-1 inh | Recombinant EBNA-1 DBD, Cy5-DNA fluorescence polarization | inhibition, % at 14.8 µM | 35% of 830 active | AID 2292;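 active = mean inhibition across replicates above a set limit taken from the earlier primary screen, cut at about 28% in these data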
# ZTA DNA inh trip – blocks Epstein-Barr virus ZTA in triplicate, EBNA-1 counter-screen | shares compounds with EBNA-1 inh | Zta-ZRE DNA binding, Cy5 fluorescence polarization | inhibition, % at 11.1 µM | 830 tested, under 10 active | AID 2328;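 active = mean inhibition over triplicates above a set limit taken from the primary EBNA-1 screen, cut at about 37% in these data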;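 also: purified full length Zta protein with Cy5 labeled ZRE DNA probe; inhibitors lower polarization by freeing the labeled DNA probe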
# Numbers stand for hits; n = inactive; x = not tested or not shown.
SMILES,EBNA-1 inh,core dimer inh,HCV NS3 hel inh,ZTA DNA inh,EBNA-1 inh conf,ZTA DNA inh trip
COc1ccc(NC(=O)Nc2ccccc2F)cc1Cl,89,n,n,n,n,n
Cc1ccc(-c2nnc(NC(=O)Cc3ccc(F)cc3)o2)c(C)c1,n,n,n,n,x,x
COc1ccc(Cl)cc1NC(=O)CN1CCN(S(=O)(=O)c2ccc(F)cc2)CC1,44.4,n,n,n,91.2,n
CCNc1nc(NCC)nc(N/N=C/c2ccc([N+](=O)[O-])o2)n1,n,n,n,n,x,x
O=C(NNC(=O)c1ccco1)c1ccc(NS(=O)(=O)c2cccs2)cc1,n,n,x,n,x,x
C=CCn1c(COc2ccccc2)nnc1SCc1ccc(C#N)cc1,n,n,n,n,x,x
COc1ccc(CNC(=O)Nc2ccc(C)cc2C)cc1,63,n,n,n,28,n
CCn1c(SCC(=O)NCCc2ccccc2)nc2c([nH]c3ccccc32)c1=O,42,n,n,n,n,n
O=C(NC(=S)Nc1ccc(S(=O)(=O)N2CCCCCC2)cc1)c1cccs1,85,n,n,n,66,n
Cc1ccc(C(=O)CSc2nnc(CNc3ccc(C)cc3C)o2)cc1,31,n,n,n,n,n
Cc1ccccc1CN1CCN(C(=O)c2ccc(F)cc2)CC1,x,x,n,x,x,x
COc1ccc(NC(=S)Nc2ccccc2SC)c(OC)c1,n,n,n,n,x,x
COc1ccc2nc(NC(=O)CC3Oc4ccccc4NC3=O)sc2c1 (stereo not drawn),56,n,n,n,n,n
Cc1ccc(NC(=O)COC(=O)/C=C/c2cccs2)cc1,39.0,n,n,n,n,n
O=C(CN1CCc2ccccc2C1)Nc1ccccc1C(=O)NC1CC1,x,x,x,n,x,x
CC(=O)Nc1nnc(SCC(=O)c2ccc3c(c2)Cc2ccccc2-3)s1,40,n,n,n,43,n
COc1ccccc1C(=O)NCCC(=O)Nc1ccc(S(=O)(=O)N2CC(C)CC(C)C2)cc1 (stereo not drawn),x,x,x,n,x,x
Cc1cc(NC(=O)CSc2nnc(NC(=O)C3CC(=O)N(c4ccccc4)C3)s2)no1 (stereo not drawn),83,n,n,n,n,n
CCOC(=O)N=S(=O)(Oc1ccc([N+](=O)[O-])cc1)c1ccc(Cl)cc1 (stereo not drawn),n,n,n,n,x,x
O=C(N/N=C/c1ccc(O)cc1)c1nc(-c2ccccc2)n(-c2ccccc2)n1,30.8,n,n,n,31.1,n
COc1ccc(-c2nnn(CC(=O)N(CC(=O)NCCC(C)C)Cc3cccs3)n2)cc1OC,30,n,n,n,n,n
CC(=O)N1CCN=C1SCc1ccc(C(F)(F)F)cc1,40.5,n,n,n,n,n
CC1=CC2=NC(=O)/C(=C\c3cn(C)c4ccccc34)C(=N)N2O1,39.6,n,n,n,90.5,n
CCCCn1c(N)c(N(CCOC)C(=O)CN(C)S(=O)(=O)c2ccc(F)cc2)c(=O)[nH]c1=O,n,n,x,n,x,x
O=S(=O)(c1ccccc1Br)N1CCN(c2ncccn2)CC1,n,n,n,n,x,x
SMILES,EBNA-1 inh,core dimer inh,HCV NS3 hel inh,ZTA DNA inh,EBNA-1 inh conf,ZTA DNA inh trip
COc1ccc2c(c1OC)C(=O)N1C2SC(C)(C)[C@H]1C(=O)NC1CC1 (stereo partly drawn),n,n,n,n,x,x
Cc1c(N)cccc1-n1cnnn1,n,n,n,n,x,x
Cc1ccc2c(c1)nnn2C1CCN(S(=O)(=O)c2ccc(C(=O)NC3CCCC3)cc2)CC1,34.9,n,n,n,35.6,n
O=S(=O)(Nc1nc(-c2ccccc2)cs1)c1cc(Cl)ccc1Cl,30.8,n,n,n,n,n
CC1CN(C(=O)c2cc3cc(F)ccc3[nH]2)CC(C)O1 (stereo not drawn),x,x,n,x,x,x
C/C(=N/NC(=O)c1ccncc1)c1ccc(NC(=O)c2ccc(Cl)cc2Cl)cc1,36.5,n,n,n,30.8,n
COc1ccc(-c2nc(SCC(=O)Nc3nccs3)c(-c3ccc(Cl)cc3)[nH]2)cc1,73.4,n,n,n,32.1,n
COc1ccc(-c2[nH]c(-c3ccc(C)cc3)nc2SCC(=O)Nc2nccs2)cc1,n,n,n,n,x,x
c1cc2ccc3ccc(-n4cnnn4)c4ccc(c1)c2c34,34,n,n,n,35,n
O=C(N/N=C/c1ccc(-c2ccc(S(=O)(=O)Nc3ncccn3)cc2)o1)c1cc2ccccc2cc1O,32,n,n,n,46,41
COc1ccc(CNc2nc(NCc3ccc(OC)cc3)n(C(C)=O)n2)cc1,65,n,n,n,72,n
CCCNC(=S)N1CCN(C(c2ccccc2)c2ccccc2)CC1,n,n,n,n,x,x
COc1ccc(CCNC(=O)CN2C(=O)NC(C)(c3ccc([N+](=O)[O-])cc3)C2=O)cc1 (stereo not drawn),n,n,n,n,x,x
Cc1cccc(C(=O)N/N=C/c2ccc(OC3CSC3)cc2)c1,35,n,n,n,n,n
N#Cc1c(NC(=O)C2CC(c3ccccc3Cl)=NO2)sc2c1CCC2 (stereo not drawn),n,n,n,n,x,x
COc1ccc(CCC(=O)NNC(=O)Nc2ccccc2Cl)cc1,x,x,n,x,x,x
CCC(=O)NC(=S)Nc1ccc(NC(=O)c2ccc(C)c([N+](=O)[O-])c2)cc1,43,n,n,n,33,n
O=C(CN1CCN(c2ccccc2O)CC1)Nc1cc(S(=O)(=O)N2CCCC2)ccc1Cl,x,x,x,n,x,x
Cc1ccc(-c2nnn(CC(=O)NCCc3ccc4c(c3)OCO4)n2)cc1,44.4,n,n,n,n,n
CCOC(=O)C1CCN(C(=O)Cn2nc(C)n3nc(-c4ccc(CC)cc4)cc3c2=O)CC1,n,n,n,n,x,x
CCCOC(c1ccccc1)(c1ccccc1)C(Oc1nc(C)cc(C)n1)C(=O)O (stereo not drawn),n,n,n,n,x,x
COc1ccc(CC2(CO)CCN(Cc3ccc(NC(C)=O)cc3)CC2)cc1,45.9,n,n,n,n,n
CO/N=C(\c1nonc1N)N1CCN(c2ccc(Cl)cc2[N+](=O)[O-])CC1,n,n,n,n,x,x
Cc1onc(-c2c(Cl)cccc2Cl)c1C(=O)NC(=S)Nc1sc2c(c1C(N)=O)CCC(C)C2 (stereo not drawn),33.8,n,n,n,28.2,n
CC(=O)C1=C(C)NC(=O)NC1c1ccc(Cl)cc1 (stereo not drawn),n,n,n,n,x,x
C=CCn1c(SCC(=O)NC2CC2)nc2ccccc2c1=O,x,x,x,n,x,x
COC(=O)c1ccc(Nc2cc(C)nc(-c3ccccc3O)n2)cc1,29,n,n,n,n,n
COc1ccc(NC(=O)CSc2nnc(-c3ccco3)c(-c3ccco3)n2)cc1OC,n,n,n,n,x,x
COc1ccc(C2=Nc3cccc4cccc(c34)N2)cc1,n,n,n,n,x,x
Cc1ccccc1CNC(=O)C1CCN(c2nnc(N3CCCC3=O)s2)CC1,96,n,n,n,n,n

# Screens (PubChem BioAssay)
